Results published in ChEMBL document CHEMBL5724801, “EUbOPEN Chemogenomics Library - Multiplex” (2024).
“And” between values parts separate entries of the source, which are not always exact repeats. Identical values can stand only once.

System: Fibroblast
Assay: Multiplex assay against human fibroblast
Assay type: toxicity, cell-based
Summary of the method: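 Cells were classed with CellPathfinder machine-learning gating, first as Hoechst high-intensity objects or normal cells, then (normal cells) as healthy, pyknosed or fragmented nuclei, and finally (pyknosed cells) as mitotic or apoptotic. Staining of live cells at seeding used Hoechst33342, BioTracker Green Microtubule Cytoskeleton Dye, MitoTracker Red and Annexin V Alexa Fluor 680, with imaging on a CQ1 microscope at 37°C and 5% CO2 after compound addition. Tubulin, mitochondrial-mass and membrane-permeability phenotypes are per cents of healthy-nucleus cells.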

[1] = 12 h, 1 µM, compound concentration 1 uM
[2] = 12 h, 10 µM, compound concentration 10 uM
[3] = 24 h, 1 µM, compound concentration 1 uM
[4] = 24 h, 10 µM, compound concentration 10 uM
[5] = 48 h, 1 µM, compound concentration 1 uM
[6] = 48 h, 10 µM, compound concentration 10 uM

Cl.NCCc1ccc(O)c(O)c1 [DOPAMINE HYDROCHLORIDE]
Population Apoptotic (%) [1]: 42% and 44%
Population Fragmented Nuclei (%) [1]: 13% and 34%
Population Healthy Nuclei (%) [1]: 63% and 40%
Population Hoechst High Intensity Objects (%) [1]: 1%
Population Membrane Permeable-Phenotype (%) [1]: 0% and 4%
Population Mitochondria Different-Phenotype (%) [1]: 1% and 6%
Population Mitotic Cells (%) [1]: 57% and 55%
Population Normal (%) [1]: 98%
Population Pyknosed Nuclei (%) [1]: 23% and 24%
Population Tubulin-Different-Phenotype (%) [1]: 34% and 45%
Total Cell Count [1]: 115 and 152
Population Apoptotic (%) [2]: 56% and 41%
Population Fragmented Nuclei (%) [2]: 14% and 35%
Population Healthy Nuclei (%) [2]: 62% and 40%
Population Hoechst High Intensity Objects (%) [2]: 3% and 4%
Population Membrane Permeable-Phenotype (%) [2]: 0% and 6%
Population Mitochondria Different-Phenotype (%) [2]: 3% and 6%
Population Mitotic Cells (%) [2]: 43% and 58%
Population Normal (%) [2]: 96% and 95%
Population Pyknosed Nuclei (%) [2]: 23%
Total Cell Count [2]: 135 and 127
Population Apoptotic (%) [3]: 55% and 51%
Population Fragmented Nuclei (%) [3]: 14% and 34%
Population Healthy Nuclei (%) [3]: 69% and 47%
Population Hoechst High Intensity Objects (%) [3]: 0% and 2%
Population Membrane Permeable-Phenotype (%) [3]: 1% and 7%
Population Mitochondria Different-Phenotype (%) [3]: 1% and 0%
Population Mitotic Cells (%) [3]: 44% and 48%
Population Normal (%) [3]: 99% and 97%
Population Pyknosed Nuclei (%) [3]: 16% and 18%
Population Tubulin-Different-Phenotype (%) [3]: 31% and 37%
Total Cell Count [3]: 112 and 150
Population Apoptotic (%) [4]: 55% and 47%
Population Fragmented Nuclei (%) [4]: 16% and 37%
Population Healthy Nuclei (%) [4]: 69% and 46%
Population Hoechst High Intensity Objects (%) [4]: 2% and 3%
Population Membrane Permeable-Phenotype (%) [4]: 1% and 3%
Population Mitochondria Different-Phenotype (%) [4]: 5% and 7%
Population Mitotic Cells (%) [4]: 44% and 52%
Population Normal (%) [4]: 97% and 96%
Population Pyknosed Nuclei (%) [4]: 13% and 15%
Population Tubulin-Different-Phenotype (%) [4]: 22% and 56%
Total Cell Count [4]: 136 and 126
Population Apoptotic (%) [5]: 36% and 38%
Population Fragmented Nuclei (%) [5]: 22% and 33%
Population Healthy Nuclei (%) [5]: 66% and 52%
Population Hoechst High Intensity Objects (%) [5]: 6%
Population Membrane Permeable-Phenotype (%) [5]: 1% and 5%
Population Mitochondria Different-Phenotype (%) [5]: 2% and 3%
Population Mitotic Cells (%) [5]: 63% and 61%
Population Normal (%) [5]: 93%
Population Pyknosed Nuclei (%) [5]: 10% and 14%
Population Tubulin-Different-Phenotype (%) [5]: 28% and 43%
Total Cell Count [5]: 110 and 159
Population Apoptotic (%) [6]: 87% and 90%
Population Fragmented Nuclei (%) [6]: 21% and 31%
Population Healthy Nuclei (%) [6]: 66% and 60%
Population Hoechst High Intensity Objects (%) [6]: 4% and 0%
Population Membrane Permeable-Phenotype (%) [6]: 0% and 7%
Population Mitochondria Different-Phenotype (%) [6]: 4%
Population Mitotic Cells (%) [6]: 12% and 10%
Population Normal (%) [6]: 95% and 99%
Population Pyknosed Nuclei (%) [6]: 11% and 8%
Population Tubulin-Different-Phenotype (%) [6]: 25% and 56%
Total Cell Count [6]: 141 and 116

CNC[C@H](O)c1ccc(O)c(O)c1 [EPINEPHRINE]
Population Apoptotic (%) [1]: 36% and 40%
Population Fragmented Nuclei (%) [1]: 17% and 38%
Population Healthy Nuclei (%) [1]: 66% and 44%
Population Hoechst High Intensity Objects (%) [1]: 1%
Population Mitochondria Different-Phenotype (%) [1]: 3% and 7%
Population Mitotic Cells (%) [1]: 63% and 60%
Population Normal (%) [1]: 98%
Population Pyknosed Nuclei (%) [1]: 16% and 17%
Population Tubulin-Different-Phenotype (%) [1]: 15% and 42%
Population Apoptotic (%) [2]: 40% and 32%
Population Fragmented Nuclei (%) [2]: 18% and 39%
Population Healthy Nuclei (%) [2]: 61% and 37%
Population Hoechst High Intensity Objects (%) [2]: 3% and 7%
Population Mitochondria Different-Phenotype (%) [2]: 6% and 8%
Population Mitotic Cells (%) [2]: 60% and 67%
Population Normal (%) [2]: 96% and 92%
Population Pyknosed Nuclei (%) [2]: 20% and 23%
Population Tubulin-Different-Phenotype (%) [2]: 23% and 55%
Population Apoptotic (%) [3]: 54% and 23%
Population Healthy Nuclei (%) [3]: 70% and 47%
Population Hoechst High Intensity Objects (%) [3]: 0% and 3%
Population Membrane Permeable-Phenotype (%) [3]: 0% and 12%
Population Mitochondria Different-Phenotype (%) [3]: 3% and 6%
Population Mitotic Cells (%) [3]: 45% and 76%
Population Normal (%) [3]: 99% and 96%
Population Pyknosed Nuclei (%) [3]: 16% and 14%
Population Tubulin-Different-Phenotype (%) [3]: 11% and 32%
Population Apoptotic (%) [4]: 65% and 38%
Population Fragmented Nuclei (%) [4]: 16% and 39%
Population Healthy Nuclei (%) [4]: 60% and 44%
Population Hoechst High Intensity Objects (%) [4]: 3%
Population Membrane Permeable-Phenotype (%) [4]: 0% and 12%
Population Mitochondria Different-Phenotype (%) [4]: 5% and 4%
Population Mitotic Cells (%) [4]: 34% and 61%
Population Normal (%) [4]: 96%
Population Pyknosed Nuclei (%) [4]: 23% and 15%
Population Tubulin-Different-Phenotype (%) [4]: 21% and 51%
Population Apoptotic (%) [5]: 50% and 38%
Population Fragmented Nuclei (%) [5]: 17% and 41%
Population Healthy Nuclei (%) [5]: 67% and 48%
Population Hoechst High Intensity Objects (%) [5]: 1%
Population Membrane Permeable-Phenotype (%) [5]: 0% and 6%
Population Mitochondria Different-Phenotype (%) [5]: 6% and 5%
Population Mitotic Cells (%) [5]: 50% and 61%
Population Normal (%) [5]: 98%
Population Pyknosed Nuclei (%) [5]: 15% and 10%
Population Tubulin-Different-Phenotype (%) [5]: 23% and 45%
Population Apoptotic (%) [6]: 77% and 37%
Population Fragmented Nuclei (%) [6]: 20% and 50%
Population Healthy Nuclei (%) [6]: 65% and 44%
Population Hoechst High Intensity Objects (%) [6]: 2% and 3%
Population Membrane Permeable-Phenotype (%) [6]: 2% and 6%
Population Mitochondria Different-Phenotype (%) [6]: 4% and 3%
Population Mitotic Cells (%) [6]: 22% and 62%
Population Normal (%) [6]: 97% and 96%
Population Pyknosed Nuclei (%) [6]: 13% and 5%
Population Tubulin-Different-Phenotype (%) [6]: 32% and 46%
